pIC50: −log10 of the molar value.
Tests used:
Format in all cases: cell-based
[1] = target: T1, Nucleotide-binding oligomerization domain-containing protein 2 (Homo sapiens, UniProt Q9HC29); test: Antagonist activity at human NOD2 expressed in HEK-Blue cells assessed as inhibition of MDP-stimulated cell activation preincubated for 3 hrs followed by MDP addition measured after 20 hrs by SEAP reporter gene assay
Method in brief: (§1)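 HEK-Blue hNOD1 or hNOD2 cells preincubated with compound 3 h, then stimulated 20 h with C12-iE-DAP 50 ng/mL (NOD1) or MDP 100 ng/mL (NOD2); SEAP in supernatant quantified. Primary screen at 10 μM, hits repeated in triplicate; IC50 from dose-response, mean ± SD (n = 3), only for compounds reaching ≥50% inhibition at the screening concentration.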

[2] = target: T2, Nucleotide-binding oligomerization domain-containing protein 1 (Homo sapiens) (UniProt Q9Y239); test: Antagonist activity at human NOD1 expressed in HEK-blue cells assessed as inhibition of C12-iE-DAP-stimulated cell activation at 5 uM preincubated for 3 hrs followed by C12-iE-DAP addition measured after 20 hrs by SEAP reporter gene assay
T2 sequence (whole entry): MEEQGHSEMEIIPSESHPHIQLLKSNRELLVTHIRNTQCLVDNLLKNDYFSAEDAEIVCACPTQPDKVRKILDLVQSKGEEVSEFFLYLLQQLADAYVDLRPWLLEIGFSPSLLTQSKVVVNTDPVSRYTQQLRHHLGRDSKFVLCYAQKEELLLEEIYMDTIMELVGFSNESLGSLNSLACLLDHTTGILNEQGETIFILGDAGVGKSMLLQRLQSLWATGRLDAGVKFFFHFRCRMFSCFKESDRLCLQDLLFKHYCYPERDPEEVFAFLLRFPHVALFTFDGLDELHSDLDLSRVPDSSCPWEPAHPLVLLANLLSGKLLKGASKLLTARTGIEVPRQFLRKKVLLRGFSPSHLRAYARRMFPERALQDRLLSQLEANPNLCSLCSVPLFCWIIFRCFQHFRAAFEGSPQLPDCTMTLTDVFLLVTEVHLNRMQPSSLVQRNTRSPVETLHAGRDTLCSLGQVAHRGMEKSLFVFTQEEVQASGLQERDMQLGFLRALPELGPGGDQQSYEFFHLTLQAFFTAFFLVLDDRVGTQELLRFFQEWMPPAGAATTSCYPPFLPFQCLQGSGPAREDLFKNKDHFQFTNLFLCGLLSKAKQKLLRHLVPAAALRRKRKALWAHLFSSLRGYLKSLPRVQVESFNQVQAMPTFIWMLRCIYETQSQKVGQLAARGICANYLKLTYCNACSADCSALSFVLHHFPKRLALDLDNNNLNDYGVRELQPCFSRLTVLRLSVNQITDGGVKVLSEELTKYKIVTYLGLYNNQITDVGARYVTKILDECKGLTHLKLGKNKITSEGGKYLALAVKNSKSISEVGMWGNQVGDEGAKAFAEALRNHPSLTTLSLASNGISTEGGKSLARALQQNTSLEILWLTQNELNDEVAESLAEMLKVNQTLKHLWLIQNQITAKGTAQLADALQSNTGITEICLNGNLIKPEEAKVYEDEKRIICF

[3] = target: T1, Nucleotide-binding oligomerization domain-containing protein 2; test: Antagonist activity at human NOD2 expressed in HEK-Blue cells assessed as inhibition of MDP-stimulated cell activation at 5 uM preincubated for 3 hrs followed by MDP addition measured after 20 hrs by SEAP reporter gene assay
[4] = target: T1, Nucleotide-binding oligomerization domain-containing protein 2; test: Antagonist activity at human NOD2 expressed in HEK-Blue cells assessed as inhibition of MDP-stimulated cell activation at 10 uM preincubated for 3 hrs followed by MDP addition measured after 20 hrs by SEAP reporter gene assay; method in brief: as §1
[5] = target: T3, Nucleotide-binding oligomerization domain-containing protein 1 (Homo sapiens, UniProt Q9Y239); test: Antagonist activity at human NOD1 expressed in HEK-blue cells assessed as inhibition of C12-iE-DAP-stimulated cell activation preincubated for 3 hrs followed by C12-iE-DAP addition measured after 20 hrs by SEAP reporter gene assay; method in brief: as §1
T3 sequence (Q9Y239 whole entry): T2 sequence (whole entry)

[6] = target: T2, Nucleotide-binding oligomerization domain-containing protein 1 (Homo sapiens); test: Antagonist activity at human NOD1 expressed in HEK-Blue cells assessed as inhibition of C12-iE-DAP-stimulated cell activation at 10 uM preincubated for 3 hrs followed by C12-iE-DAP addition measured after 20 hrs by SEAP reporter gene assay; method in brief: as §1

T1 sequence (Q9HC29 whole entry, the tested form may be a part): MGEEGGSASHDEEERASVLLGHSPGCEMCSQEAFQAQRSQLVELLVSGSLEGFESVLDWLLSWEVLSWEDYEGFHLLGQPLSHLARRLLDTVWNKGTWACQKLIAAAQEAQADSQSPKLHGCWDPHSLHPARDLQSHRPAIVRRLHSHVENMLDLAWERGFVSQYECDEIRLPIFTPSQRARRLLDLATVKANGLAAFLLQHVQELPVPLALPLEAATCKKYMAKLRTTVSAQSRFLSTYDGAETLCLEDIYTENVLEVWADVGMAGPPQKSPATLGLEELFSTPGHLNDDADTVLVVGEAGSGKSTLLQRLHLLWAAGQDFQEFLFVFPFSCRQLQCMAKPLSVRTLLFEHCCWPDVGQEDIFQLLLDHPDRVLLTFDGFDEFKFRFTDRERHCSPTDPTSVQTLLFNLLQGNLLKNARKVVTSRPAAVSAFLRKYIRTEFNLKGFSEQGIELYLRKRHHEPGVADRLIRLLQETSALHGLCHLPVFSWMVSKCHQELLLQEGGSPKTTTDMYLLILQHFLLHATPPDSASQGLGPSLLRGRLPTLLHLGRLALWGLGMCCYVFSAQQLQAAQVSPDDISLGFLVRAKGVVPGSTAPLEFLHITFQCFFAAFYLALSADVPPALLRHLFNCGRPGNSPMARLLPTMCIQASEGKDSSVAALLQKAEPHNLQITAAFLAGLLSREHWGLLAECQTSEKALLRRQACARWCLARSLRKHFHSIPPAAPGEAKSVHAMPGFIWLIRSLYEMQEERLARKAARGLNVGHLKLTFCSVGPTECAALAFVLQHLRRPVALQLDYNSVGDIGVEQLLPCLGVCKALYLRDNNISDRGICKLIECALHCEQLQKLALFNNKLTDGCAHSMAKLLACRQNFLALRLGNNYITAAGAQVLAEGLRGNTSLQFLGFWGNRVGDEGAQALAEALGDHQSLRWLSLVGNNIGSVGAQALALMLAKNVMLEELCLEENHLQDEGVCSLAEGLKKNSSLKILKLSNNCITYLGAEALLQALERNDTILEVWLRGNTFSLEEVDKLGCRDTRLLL

SMILES | pIC50 [1] | inhibition [2] | inhibition [3] | inhibition [4] | pIC50 [5] | inhibition [6]
COC(=O)CC[C@H]1NC(=O)c2cc(Oc3ccc(Cl)c(N(C)C)c3)c(NC(=O)COCc3ccc(Cl)cc3)cc2NC1=O | 5.99 | 71.8% | 82.2% | 79% | 5.81 | 55.1%
COC(=O)CC[C@H]1NC(=O)c2cc(Oc3cccc(N(C)C)c3)c(NC(=O)COCc3ccc(C(C)(C)C)cc3)cc2NC1=O | 5.62 | 67.7% | 75.2% | 75.7% | 5.71 | 73.3%
C[C@@H]1NC(=O)c2cc(Oc3cccc(N(C)C)c3)c(NC(=O)COCc3ccc(C(F)(F)F)cc3)cc2NC1=O | 6.03 | 73.8% | 64.5% | – | 5.71 | –
CN(C)c1cccc(Oc2cc3c(cc2NC(=O)COCc2ccccc2)NC(=O)[C@@H](CCC(=O)NC2CC2)NC3=O)c1 | 5.15 | 35.8% | 43.7% | 57% | 5.06 | 57.1%
CCN(CC)C(=O)CC[C@H]1NC(=O)c2cc(Oc3cccc(N(C)C)c3)c(NC(=O)COCc3ccccc3)cc2NC1=O | 5.47 | 80.5% | 60.8% | 76.9% | 5.90 | 80.8%
COC(=O)CC[C@H]1NC(=O)c2cc(Oc3cccc(N(C)C)c3)c(NC(=O)COCc3cccc(Cl)c3)cc2NC1=O | 5.68 | 76.7% | 71.5% | 84.1% | 5.89 | 81.8%
CN(C)C(=O)CC[C@H]1NC(=O)c2cc(Oc3cccc(N(C)C)c3)c(NC(=O)COCc3ccccc3)cc2NC1=O | – | 43.1% | 31% | 35.5% | 5.31 | 68%
COC(=O)CC[C@H]1NC(=O)c2cc(Oc3cccc(N(C)C)c3)c(NC(=O)COCc3ccc(OC)cc3)cc2NC1=O | 5.02 | 8.57% | 34.1% | 56.5% | – | 21.6%
CN(C)c1cccc(Oc2cc3c(cc2NC(=O)COCc2ccccc2)NC(=O)[C@@H](CCC(=O)N2CCCCC2)NC3=O)c1 | 5.52 | 82.8% | 63.3% | 80.6% | 5.95 | 86.7%
COC(=O)CC[C@H]1NC(=O)c2cc(Oc3cccc(N(C)C)c3)c(NC(=O)COCc3ccc4ccccc4c3)cc2NC1=O | 5.80 | 77.7% | 70.9% | – | 5.79 | –
COC(=O)CC[C@H]1NC(=O)c2cc(Oc3cc(Cl)cc(N(C)C)c3)c(NC(=O)COCc3ccccc3)cc2NC1=O | 5.30 | 47.1% | 54.9% | 56.5% | – | 4.89%
COC(=O)CC[C@H]1NC(=O)c2cc(Oc3cccc(N(C)C)c3Cl)c(NC(=O)COCc3ccc(Cl)cc3)cc2NC1=O | – | 21.9% | 15.7% | 15.7% | – | 0.08%
COC(=O)CC[C@H]1NC(=O)c2cc(Oc3cccc(N(C)C)c3)c(NC(=O)COCc3ccc(C(F)(F)F)cc3)cc2NC1=O | 6.06 | 89.8% | 89% | 91.9% | 6.03 | 90.7%
COC(=O)CC[C@H]1NC(=O)c2cc(Oc3cccc(N(C)C)c3)c(NC(=O)COCc3ccc(F)c(F)c3)cc2NC1=O | 5.77 | 83.7% | 83.5% | 91.2% | 5.94 | 89%
CN(C)c1cccc(Oc2cc3c(cc2NC(=O)COCc2ccc(Cl)cc2)NC(=O)[C@@H](CCC(=O)N2CCCCC2)NC3=O)c1 | 6.05 | 82.9% | 91.2% | 96.7% | 5.97 | 85.2%
COC(=O)CC[C@@H]1NC(=O)c2cc(Oc3cccc(N(C)C)c3)c(NC(=O)COCc3ccc(C(F)(F)F)cc3)cc2NC1=O | 6.23 | 89.6% | 87.8% | – | 6.24 | –
COC(=O)CC[C@H]1NC(=O)c2cc(Oc3cccc(N(C)C)c3)c(NC(=O)COCc3ccc(C#N)cc3)cc2NC1=O | 5.60 | 65.4% | 72.8% | 67.9% | 5.40 | 59.6%
CCCNC(=O)CC[C@H]1NC(=O)c2cc(Oc3cccc(N(C)C)c3)c(NC(=O)COCc3ccc(Cl)cc3)cc2NC1=O | – | 52.9% | 37.6% | 44.6% | – | 47.6%
CCCCCCCCCCCCNC(=O)CC[C@H]1NC(=O)c2cc(Oc3cccc(N(C)C)c3)c(NC(=O)COCc3ccccc3)cc2NC1=O | – | 37.1% | 29.1% | 23.1% | – | 48.2%
COC(=O)CC[C@H]1NC(=O)c2cc(Oc3cccc(N(C)C)c3)c(NC(=O)COCc3ccc(Cl)cc3)cc2NC1=O | 5.91 | 90.7% | 86.3% | 90.7% | 6.21 | 90.6%
CCCCNC(=O)CC[C@H]1NC(=O)c2cc(Oc3cccc(N(C)C)c3)c(NC(=O)COCc3ccccc3)cc2NC1=O | 5.54 | 81.8% | 60.5% | 71.6% | 5.89 | 86%
CCCNC(=O)CC[C@H]1NC(=O)c2cc(Oc3cccc(N(C)C)c3)c(NC(=O)COCc3ccc(F)cc3)cc2NC1=O | – | 68% | 30.8% | 48.8% | 5.55 | 80.1%
CCCCCCCCCCCCCCCCNC(=O)CC[C@H]1NC(=O)c2cc(Oc3cccc(N(C)C)c3)c(NC(=O)COCc3ccccc3)cc2NC1=O | – | 10.6% | -4.77% | -7.1% | – | 27.5%
CN(C)c1cccc(Oc2cc3c(cc2NC(=O)COCc2ccccc2)NC(=O)[C@@H](CCC(=O)N2CCCC2)NC3=O)c1 | 5.42 | 73.2% | 58.2% | 75.6% | 5.63 | 82%
COC(=O)CC[C@H]1NC(=O)c2cc(Oc3cc(N(C)C)cc(Cl)c3Cl)c(NC(=O)COCc3ccccc3)cc2NC1=O | – | -5.19% | 9.23% | 6.85% | – | 1.4%
COC(=O)CC[C@H]1NC(=O)c2cc(Oc3cc(N(C)C)ccc3Cl)c(NC(=O)COCc3ccccc3)cc2NC1=O | – | 24.8% | 11% | 7.26% | – | 29.3%
COC(=O)CC[C@H]1NC(=O)c2cc(Oc3cccc(N4CCCC4)c3)c(NC(=O)COCc3ccc(Cl)cc3)cc2NC1=O | 5.82 | 80.9% | 86% | 94% | 5.86 | 86.6%
COC(=O)CC[C@H]1NC(=O)c2cc(Oc3cccc(N(C)C)c3)c(NC(=O)COCc3cccc(F)c3)cc2NC1=O | 5.40 | 83.9% | 67% | 82.9% | 5.86 | 89.8%
CCCNC(=O)CC[C@H]1NC(=O)c2cc(Oc3cccc(N(C)C)c3)c(NC(=O)COCc3ccc(Br)cc3)cc2NC1=O | – | 50.2% | 40.3% | 31% | – | 50.5%

Reference: ChEMBL document CHEMBL4014339, “Discovery of 1,4-Benzodiazepine-2,5-dione (BZD) Derivatives as Dual Nucleotide Binding Oligomerization Domain Containing 1/2 (NOD1/NOD2) Antagonists Sensitizing Paclitaxel (PTX) To Suppress Lewis Lung Carcinoma (LLC) Growth in Vivo” (J Med Chem, 2017)
